ChEMBL document CHEMBL1955744, “Bis-pyrrolyl-tetrazolyl derivatives as hybrid polar compounds: A case of lipophilic functional bioisosterism with bis-acetamides” (2012)
Active and inactive are the calls of the source. The rule behind the calls is not given here.

Columns and labels:
[1] = Induction of cell differentiation in MEL cells at 100 uM after 96 hrs by benzidine staining; type: functional, Mus musculus
Procedure, shortened: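 MEL cells were seeded at 1.0 x 10^5 cells/mL in DMEM with 10% FBS and 1% PS at 37 °C, 5% CO2, then exposed to 100 µM agent in DMSO (final DMSO below 0.5% v/v) for 96 h. HMBA 5 mM served as positive control. Hb-producing cells were scored by benzidine-H2O2 staining and reported as percentage benzidine-positive.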

MEL [2] = assay: Growth inhibition of MEL cells after 48 hrs; type: functional, cell-based; conditions: Mus musculus
Procedure, shortened: (§1)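 MEL cells seeded at 1.0 x 10^5 cells/mL in DMEM with 10% v/v FBS and 1% PS, 37 °C, 5% CO2. Agents dissolved in DMSO (final DMSO below 0.5% v/v) and tested at 0.01–100 µM for 48 h. Cells counted by Neubauer hemocytometer. Growth given as percentage of untreated control.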

[3] = Growth inhibition of MEL cells at 0.01 to 100 uM after 48 hrs relative to control; type: functional, Mus musculus; procedure, shortened: as §1
[4] = Upregulation of beta-major globin gene expression in MEL cells at 5 mM after 24 to 96 hrs by RT-PCR analysis; type: functional, cell-based; conditions: Mus musculus
Procedure, shortened: (§2)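 MEL cells were treated with 10^-4 M agent or 5 mM HMBA for 0, 24, 48, 72 and 96 h, with untreated cells as control. Cells were washed in PBS. Total cytoplasmic RNA (1 µg/reaction) was extracted by acid guanidinium thiocyanate-phenol-chloroform and run in one-step RT-PCR: 50 °C 30 min, 94 °C 2 min, then 30 cycles of 94/58/72 °C, then 72 °C 10 min. β-major globin primers were used with β-actin as internal control.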

MEL [5] = assay: Induction of cell differentiation in MEL cells assessed as hemoglobin accumulation at 5 mM by after 24 to 96 hrs by spectrophotometry; type: functional, cell-based; conditions: Mus musculus
Procedure, shortened: (§3)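 MEL cells (1.0 x 10^5 cells/mL, DMEM/10% FBS/1% PS, 37 °C, 5% CO2) were treated with 10^-4 M agent or 5 mM HMBA, alongside untreated controls. Total cellular Hb was measured spectrophotometrically in samples taken over a 24–96 h time course.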

[6] = Growth inhibition of MEL cells at 0.1 mM after 96 hrs; type: functional; conditions: Mus musculus, read-out: GI
Procedure, shortened: (§4)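 Exponentially growing MEL cells (1.0 x 10^5 cells/mL, DMEM/10% FBS/1% PS, 37 °C, 5% CO2) were exposed to 10^-4 M agent in DMSO. Untreated cultures served as control and HMBA 5 mM as reference. Samples were removed at various intervals up to 96 h and counted by hemocytometer. Growth was expressed as absolute number or as percentage of control.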

[7] = Upregulation of beta-major globin gene expression in MEL cells at 0.1 mM after 24 to 96 hrs by RT-PCR analysis; type: functional, cell-based; conditions: Mus musculus; procedure, shortened: as §2
MEL [8] = assay: Growth inhibition of MEL cells at 0.1 mM; type: functional, cell-based; conditions: Mus musculus, TDE = time-dependent effect; procedure, shortened: as §4
MEL [9] = assay: Induction of cell differentiation in MEL cells assessed as hemoglobin accumulation at 0.1 mM by after 24 to 96 hrs by spectrophotometry; type: functional, cell-based; conditions: Mus musculus; procedure, shortened: as §3

| SMILES | Activity [1] [%] | growth inhibition (GI) (MEL [2]) | growth inhibition (GI) [3] [%] | Activity [4] | Activity (MEL [5]) | inhibition of growth at 100 µM [6] [%] | Activity [7] | growth inhibition (GI) (MEL [8]) | Activity (MEL [9]) |
| --- | --- | --- | --- | --- | --- | --- | --- | --- | --- |
| c1ccn(-c2nnn(Cc3ccc(Cn4nnc(-n5cccc5)n4)cc3)n2)c1 | 5 | Dose-dependent effect | 30 | – | – | – | – | – | – |
| CC(=O)NCCCCCCNC(C)=O | – | – | – | Active | Active | – | – | – | – |
| c1ccn(-c2nnn(CCCCCCCn3nnc(-n4cccc4)n3)n2)c1 | 5 | Dose-dependent effect | 30 | – | – | – | – | – | – |
| CNC(=O)c1cccn1-c1nnn(CCCCCCn2nnc(-n3cccc3C(=O)NC)n2)n1 | 5 | Dose-dependent effect | 30 | – | – | – | – | – | – |
| c1ccn(-c2nnn(CCCCCCn3nnc(-n4cccc4)n3)n2)c1 | 30 | Dose-dependent effect | 30 | – | – | > 75 | Active | tde | Active |
| c1ccn(-c2nnn(CCCCCn3nnc(-n4cccc4)n3)n2)c1 | 5 | Dose-dependent effect | 30 | – | – | – | – | – | – |
